Screening data: PubChem, Broad Institute
The full list was thinned out, with hits kept by preference.
A1 apoptosis 2: compounds inhibiting A1, read as caspase activation; MEF A1-2A-BIM cells, caspase-Glo luminescence, 3 h; percent of clofoctol response, DMSO zero; caspase activation, % (test concentration not listed); 24,000 tested, under 10 active; AID 2465; in the data active means caspase activation above about 5.9%
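Material: mouse embryonic fibroblasts co-expressing A1 and BIM (A1-2A-BIM), primed for A1 dependence / Quantity: 2500 cells/well / Buffer or medium: RPMI-1640 growth medium with 10% FBS / Doses: 50 nL compound per well, pinned / Schedule: 3 h compound exposure at 37 °C / Signal: Caspase-Glo luminescence (DEVD substrate) / Measure: Caspase-3/7 activation, seen as rise in luminescence signal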
T cruzi intra: blocks T. cruzi growth inside host cells; activity score (inhibition), % at 5.01 µM; actives 4.9% (n = 22,000); intracellular Trypanosoma cruzi in host cells, plate reader; in the data active means activity score above about 55%;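 further: parasites and compound incubated about four days before reading; 0% = median of neutral control wells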
INS-1E rescue: rescue of cytokine-induced death in INS-1E beta cells; INS-1E cytokine-induced death, ATP luminescence, 48 h; normalised: neutral wells 0, positive control 100; AID 488910; protection from cytokine-induced ATP loss, % at 10 µM; actives 0.1% (n = 20,000);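 active means mean replicate protection from cytokine-induced ATP loss at least 50% and at least 75% of replicates each reaching 50%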
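Material: INS-1E rat cells; Quantity: 8000 cells/well; Buffer or medium: phenol-red-free RPMI with 5% fetal bovine serum; Probe or stimulus: cytokine cocktail of IFN-γ, TNF-α and IL-1β; Compound dosing: single test concentration per compound, delivered by pin transfer; Incubation: 48 h co-treatment, 10 min post-lysis read; Signal: CellTiter-Glo luminescence.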
Starred values were filed as active, the others as inactive; . = no result given.

SMILES | A1 apoptosis 2 | T cruzi intra | INS-1E rescue
C[C@H]1CN([C@@H](C)CO)C(=O)c2cccc(NC(=O)C3CC3)c2O[C@H]1CN(C)Cc1ccc(Oc2ccccc2)cc1 | . | -3 | -6
O=C(/C=C/c1ccc(OCCCc2ccccc2)cc1)NO | 0 | . | .
COc1ccc(CN(C)C[C@@H]2Oc3ccc(NC(=O)Nc4ccc(C(F)(F)F)cc4)cc3CC(=O)N([C@@H](C)CO)C[C@@H]2C)cc1 | -1 | 4 | -25
C[C@H]1CCCCO[C@H](CN(C)Cc2ccc(C(F)(F)F)cc2)[C@@H](C)CN([C@@H](C)CO)C(=O)c2cc(NC(=O)Nc3ccc(C(F)(F)F)cc3)ccc2O1 | 0 | . | .
O=C(CCCCC(=O)N/N=C/c1ccc(C(=O)O)cc1)NO | -2 | -12 | 9
Cc1ccsc1/C=N\NC(=O)CCCCC(=O)NO | . | 9 | 59*
C[C@H]1CN([C@@H](C)CO)C(=O)Cc2cc(NC(=O)C3CC3)ccc2O[C@@H]1CN(C)Cc1ccc(C(F)(F)F)cc1 | 0 | 74* | 0
O=C(N/N=C/c1ccc(F)c(Oc2ccccc2)c1)c1ccccn1 | -4 | 5 | -1
C[C@H]1CN([C@@H](C)CO)C(=O)Cc2cc(NC(=O)Nc3ccccc3)ccc2O[C@H]1CN(C)Cc1ccc(-c2ccccc2)cc1 | 0 | -18 | 8
C[C@@H]1CN([C@H](C)CO)C(=O)c2cc(NC(=O)Nc3ccc4c(c3)OCO4)ccc2O[C@@H]1CN(C)Cc1ccc(-c2ccccc2)cc1 | 0 | 88* | -25
O=C(NO)c1cccc(C(=O)N/N=C/c2ccncc2Br)c1 | -5 | -6 | -12
C[C@H]1CN([C@@H](C)CO)C(=O)Cc2cc(NC(=O)Nc3ccc(C(F)(F)F)cc3)ccc2O[C@@H]1CN(C)Cc1ccc2c(c1)OCO2 | . | 18 | -7
C[C@@H]1CCCCO[C@@H](CN(C)C(=O)Nc2ccc3c(c2)OCO3)[C@@H](C)CN([C@@H](C)CO)C(=O)c2cc(NC(=O)Nc3ccc4c(c3)OCO4)ccc2O1 | -1 | . | .
C[C@H]1CN([C@@H](C)CO)C(=O)c2cccc(NC(=O)C3CCCCC3)c2O[C@@H]1CN(C)S(=O)(=O)c1ccccc1 | . | 5 | 2
C[C@@H]1CN([C@@H](C)CO)C(=O)c2cc(NS(=O)(=O)c3ccc(Cl)cc3)ccc2O[C@@H](C)CCCCO[C@@H]1CN(C)Cc1ccc(C(F)(F)F)cc1 | 1 | . | .
CC(C)=CCC[C@@H](C)C/C=N/NC(=O)c1cccc(C(=O)NO)c1 | 0 | -4 | -5
C[C@@H]1CN([C@H](C)CO)C(=O)Cc2cc(NS(=O)(=O)c3ccc(F)cc3)ccc2O[C@H]1CN(C)Cc1ccc(Oc2ccccc2)cc1 | -1 | 66* | -45
C[C@H](CO)N1C[C@H](C)[C@H](CN(C)Cc2ccc(C(=O)Nc3ccccc3N)cc2)Oc2ccc(NC(=O)Cc3cn(C)c4ccccc34)cc2CC1=O | . | 34 | 40
C[C@H](CO)N1C[C@H](C)[C@H](CN(C)S(=O)(=O)c2cccs2)OCCCC[C@H](C)Oc2ccc(NC(=O)NC3CCCCC3)cc2C1=O | -1 | . | .
C[C@@H]1CN([C@H](C)CO)C(=O)c2cc(NC(=O)Nc3ccc(C(F)(F)F)cc3)ccc2O[C@@H](C)CCCCO[C@H]1CN(C)Cc1ccc(C(F)(F)F)cc1 | 1 | . | .
COc1ccc(CN2C(C)Cc3cc(OC)c(OC)cc3C2C)cc1 (stereo not given) | 1 | . | .
COc1ccc(CN(C)C[C@@H]2Oc3c(NC(=O)Nc4ccc(C(F)(F)F)cc4)cccc3C(=O)N([C@@H](C)CO)C[C@H]2C)cc1 | 0 | 67* | -95
COC(=O)CCCCCCC(=O)N/N=C/c1c(CO)cnc(C)c1O | -1 | -2 | 36
O=C(NO)c1cccc(C(=O)N/N=C/c2ccc(F)c(Oc3ccccc3)c2)c1 | . | -37 | 6
C[C@@H]1CN([C@H](C)CO)C(=O)c2cccc(NS(=O)(=O)c3ccc(F)cc3)c2O[C@@H]1CN(C)Cc1ccc(C(=O)Nc2ccccc2N)cc1 | -1 | 60* | 27
SMILES | A1 apoptosis 2 | T cruzi intra | INS-1E rescue
COC(=O)CCCCCCC(=O)N/N=C/c1cn(Cc2ccccc2)c2ccccc12 | . | 5 | 0
COc1ccc(CN(C)C[C@@H]2Oc3ccc(NC(=O)C4CC4)cc3CC(=O)N([C@@H](C)CO)C[C@H]2C)cc1 | 0 | . | .
Cc1nnc(Sc2ccc(/C=N/NC(=O)CCCCC(=O)NO)o2)n1C | 0 | -2 | 9
C[C@H](CO)N1C[C@H](C)[C@@H](CN(C)Cc2ccncc2)Oc2c(NC(=O)c3nc4ccccc4s3)cccc2C1=O | -3 | 27 | -12
C[C@@H]1CN([C@@H](C)CO)C(=O)c2cccc(NC(=O)Nc3ccc(F)cc3)c2O[C@@H]1CN(C)Cc1ccc(Cl)c(Cl)c1 | -2 | 21 | -71
C[C@@H]1CN([C@H](C)CO)C(=O)Cc2cc(NS(=O)(=O)c3ccc(F)cc3)ccc2O[C@H]1CN(C)Cc1ccc(Cl)c(Cl)c1 | . | 77* | -25
C[C@H](CO)N1C[C@H](C)[C@H](CN(C)Cc2ccccc2)Oc2ccc(NC(=O)Nc3ccc(C(F)(F)F)cc3)cc2C1=O | . | 32* | .
C[C@@H](O)[C@@H](O)[C@@H](O)C/C=N/NC(=O)c1ccccn1 | . | -3 | 22
COCCOC(=O)N1C(=O)[C@@]2(c3cc(C#CC4=CCCCC4)ccc31)[C@H](c1ccccc1OCCO)N1[C@H](c3ccccc3)[C@H](c3ccccc3)OC(=O)[C@H]1[C@@H]2C(N)=O | -1 | . | .
